From ChEMBL document CHEMBL1122179, “1-(alkylamino)isochromans: hypotensives with peripheral and central activities” (J Med Chem, 1982)

Key:
Rattus norvegicus [1] = test: Delta BP refers to oral hypotensive activity of compound which is evaluated at 4 hr and 24 hr in restrained, normotensive conscious rats at a dose of 50 mg/kg; -19/-19; assay type: functional
Outline: (§1)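 Female Sprague-Dawley rats, normotensive, restrained in a towel. Blood pressure was read directly via chronic indwelling aortic cannulas exteriorized at the nape, before and 4 and 24 h after an oral dose suspended in carboxymethylcellulose (10 mL/kg). Values from two animals were averaged at each time; a mean change of at least 5 mmHg was taken as significant (p < 0.05).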

Rattus norvegicus [2] = test: Delta BP refers to oral hypotensive activity of compound which is evaluated at 4 hr and 24 hr in restrained, normotensive conscious rats at a dose of 50 mg/kg; -16/-10; assay type: functional; conditions: dose 15 mg/kg, in the assay text read “dose of 15 mg/kg” for “dose of 50 mg/kg”; outline: as §1
Rattus norvegicus [3] = test: Delta BP refers to oral hypotensive activity of compound which is evaluated at 4 hr and 24 hr in restrained, normotensive conscious rats at a dose of 50 mg/kg; -13/-10; assay type: functional; outline: as §1
[4] = biological target: T1, Adrenergic receptor alpha-1 (Rattus norvegicus, UniProt P15823+P23944+P43140); test: Compound was tested for the inhibition of [3H]prazosin binding […] adrenergic receptor of crude rat brain membrane.
T1 sequence (P15823 whole entry): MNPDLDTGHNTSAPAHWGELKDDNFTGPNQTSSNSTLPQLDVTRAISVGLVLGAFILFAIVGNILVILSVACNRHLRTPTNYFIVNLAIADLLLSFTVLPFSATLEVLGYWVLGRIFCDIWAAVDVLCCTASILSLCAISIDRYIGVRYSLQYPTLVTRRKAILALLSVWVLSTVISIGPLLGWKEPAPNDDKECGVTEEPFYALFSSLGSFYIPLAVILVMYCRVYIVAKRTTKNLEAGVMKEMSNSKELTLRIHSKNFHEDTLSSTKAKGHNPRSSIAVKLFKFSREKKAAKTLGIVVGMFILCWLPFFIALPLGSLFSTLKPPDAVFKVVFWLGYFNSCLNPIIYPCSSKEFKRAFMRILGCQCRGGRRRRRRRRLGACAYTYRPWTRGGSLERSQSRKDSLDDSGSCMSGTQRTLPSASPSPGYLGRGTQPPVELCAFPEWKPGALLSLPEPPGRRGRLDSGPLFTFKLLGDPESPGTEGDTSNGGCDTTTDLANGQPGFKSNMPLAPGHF
T1 sequence (P23944 whole entry): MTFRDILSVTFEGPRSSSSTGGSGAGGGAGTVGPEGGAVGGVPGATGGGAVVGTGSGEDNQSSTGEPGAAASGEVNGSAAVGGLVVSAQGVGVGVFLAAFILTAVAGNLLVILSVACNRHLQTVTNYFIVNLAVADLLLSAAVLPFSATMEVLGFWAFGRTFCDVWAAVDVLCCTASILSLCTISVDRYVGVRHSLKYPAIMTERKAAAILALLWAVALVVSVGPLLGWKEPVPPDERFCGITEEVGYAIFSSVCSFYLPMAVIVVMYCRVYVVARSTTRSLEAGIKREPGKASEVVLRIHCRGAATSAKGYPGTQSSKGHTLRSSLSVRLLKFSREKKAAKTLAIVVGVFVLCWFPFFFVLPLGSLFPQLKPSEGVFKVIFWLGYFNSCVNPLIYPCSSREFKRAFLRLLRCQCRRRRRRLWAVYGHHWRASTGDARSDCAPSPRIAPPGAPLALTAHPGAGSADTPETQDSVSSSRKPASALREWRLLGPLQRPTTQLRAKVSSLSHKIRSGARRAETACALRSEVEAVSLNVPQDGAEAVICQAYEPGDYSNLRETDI
T1 sequence (P43140 whole entry): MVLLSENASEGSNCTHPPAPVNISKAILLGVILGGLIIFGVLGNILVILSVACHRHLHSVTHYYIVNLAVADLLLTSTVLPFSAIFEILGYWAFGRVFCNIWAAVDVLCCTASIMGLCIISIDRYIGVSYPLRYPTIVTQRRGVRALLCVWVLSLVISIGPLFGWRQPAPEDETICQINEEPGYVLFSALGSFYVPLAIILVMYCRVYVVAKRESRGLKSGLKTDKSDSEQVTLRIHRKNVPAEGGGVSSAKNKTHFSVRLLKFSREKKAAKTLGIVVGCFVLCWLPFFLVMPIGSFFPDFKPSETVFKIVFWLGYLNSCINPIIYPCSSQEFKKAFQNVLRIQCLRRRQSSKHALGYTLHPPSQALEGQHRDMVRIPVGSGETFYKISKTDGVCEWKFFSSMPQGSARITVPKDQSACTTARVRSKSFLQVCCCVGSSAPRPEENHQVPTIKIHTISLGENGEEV

[5] = biological target: T2, Adrenergic receptor alpha-2 (Rattus norvegicus, UniProt P22086+P19328+P22909); test: Compound was tested for the inhibition of [3H]clonidine binding Alpha-2 adrenergic receptor of crude rat brain membrane
T2 sequence (P22086 whole entry): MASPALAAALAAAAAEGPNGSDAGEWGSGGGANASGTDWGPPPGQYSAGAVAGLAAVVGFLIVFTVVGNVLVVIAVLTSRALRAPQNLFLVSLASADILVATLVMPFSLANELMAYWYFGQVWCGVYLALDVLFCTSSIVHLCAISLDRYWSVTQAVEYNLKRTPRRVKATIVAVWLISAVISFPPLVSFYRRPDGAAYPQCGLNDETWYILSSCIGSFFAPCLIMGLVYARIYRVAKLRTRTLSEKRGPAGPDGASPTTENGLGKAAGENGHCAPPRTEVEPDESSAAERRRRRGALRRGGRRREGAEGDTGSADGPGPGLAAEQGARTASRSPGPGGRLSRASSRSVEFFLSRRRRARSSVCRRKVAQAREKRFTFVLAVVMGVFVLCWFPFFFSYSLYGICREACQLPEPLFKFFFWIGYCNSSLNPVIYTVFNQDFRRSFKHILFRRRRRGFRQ
T2 sequence (P19328 whole entry): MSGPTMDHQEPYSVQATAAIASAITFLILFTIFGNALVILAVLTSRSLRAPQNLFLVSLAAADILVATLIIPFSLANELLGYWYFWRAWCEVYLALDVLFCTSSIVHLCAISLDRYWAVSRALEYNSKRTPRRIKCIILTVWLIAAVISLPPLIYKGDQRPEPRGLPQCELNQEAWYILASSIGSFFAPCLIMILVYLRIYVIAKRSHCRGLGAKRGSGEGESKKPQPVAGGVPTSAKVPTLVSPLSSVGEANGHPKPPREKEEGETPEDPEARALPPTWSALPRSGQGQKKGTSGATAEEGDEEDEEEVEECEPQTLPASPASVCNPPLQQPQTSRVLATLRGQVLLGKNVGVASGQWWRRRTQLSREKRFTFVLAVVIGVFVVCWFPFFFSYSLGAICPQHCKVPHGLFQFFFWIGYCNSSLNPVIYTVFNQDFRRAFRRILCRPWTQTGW
T2 sequence (P22909 whole entry): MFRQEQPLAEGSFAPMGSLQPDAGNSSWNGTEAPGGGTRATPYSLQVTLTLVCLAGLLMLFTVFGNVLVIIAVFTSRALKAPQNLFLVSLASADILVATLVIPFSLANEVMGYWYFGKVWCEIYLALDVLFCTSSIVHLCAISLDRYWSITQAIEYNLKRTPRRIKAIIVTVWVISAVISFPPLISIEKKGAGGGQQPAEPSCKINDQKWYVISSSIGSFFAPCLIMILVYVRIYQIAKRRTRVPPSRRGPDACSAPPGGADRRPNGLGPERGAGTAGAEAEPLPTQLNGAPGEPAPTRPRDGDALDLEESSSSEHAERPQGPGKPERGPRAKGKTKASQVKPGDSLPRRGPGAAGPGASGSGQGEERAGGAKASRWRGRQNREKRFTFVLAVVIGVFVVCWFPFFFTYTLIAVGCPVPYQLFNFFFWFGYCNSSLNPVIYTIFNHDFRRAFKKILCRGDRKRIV

Rattus norvegicus [6] = test: Delta BP refers to oral hypotensive activity of compound which is evaluated at 4 hr and 24 hr in restrained, normotensive conscious rats at a dose of 50 mg/kg; -17/-9; assay type: functional; outline: as §1
Rattus norvegicus [7] = test: Delta BP refers to oral hypotensive activity of compound which is evaluated at 4 hr and 24 hr in restrained, normotensive conscious rats at a dose of 50 mg/kg; -17/-20; assay type: functional; outline: as §1
Rattus norvegicus [8] = test: Delta BP refers to oral hypotensive activity of compound which is evaluated at 4 hr and 24 hr in restrained, normotensive conscious rats at a dose of 50 mg/kg; 1/0; assay type: functional; outline: as §1
Rattus norvegicus [9] = test: Delta BP refers to oral hypotensive activity of compound which is evaluated at 4 hr and 24 hr in restrained, normotensive conscious rats at a dose of 50 mg/kg; -24/-5; assay type: functional; outline: as §1
Rattus norvegicus [10] = test: Delta BP refers to oral hypotensive activity of compound which is evaluated at 4 hr and 24 hr in restrained, normotensive conscious rats at a dose of 50 mg/kg; -11/-16; assay type: functional; outline: as §1

Molecule `COc1cc2c(cc1OC)C(CCCN1CCN(c3ccccc3)CC1)(c1ccc(F)cc1)OCC2` (stereo not given) has a Delta blood pressure (Rattus norvegicus [1]) of -19 mmHg and a Delta blood pressure (Rattus norvegicus [2]) of -16 mmHg.

`COc1cc2c(cc1OC)C(CCN1CCN(c3ccccc3)CC1)OCC2` (stereo not given) was tested, and the Delta blood pressure (Rattus norvegicus [3]) was -13 mmHg.

`COc1cc2c(cc1OC)C(CCN1CCN(c3ccc(F)cc3)CC1)OCCC2` (stereo not given) gave a Ki [4] of 4 nM and a Ki [5] of 307 nM.

In the case of `COc1cc2c(cc1OC)C(C)(CCN1CCN(c3ccccc3)CC1)OCC2` (stereo not given), the Delta blood pressure (Rattus norvegicus [6]) was -17 mmHg.

`COc1cc2c(cc1OC)C(CCN1CCN(c3ccccc3C)CC1)OC(C)(C)C2` (stereo not given) showed a Delta blood pressure (Rattus norvegicus [7]) of -17 mmHg.

`COc1cc2c(cc1OC)C(CCN1CCN(c3cccc(Cl)c3)CC1)OCC2` (stereo not given) showed a Delta blood pressure (Rattus norvegicus [8]) of 1 mmHg.

In the case of `COc1cc2c(cc1OC)C(CN1CCN(c3ccccc3C)CC1)OCC2` (stereo not given), the Delta blood pressure (Rattus norvegicus [9]) was -24 mmHg.

`COc1cc2c(cc1OC)C(C)(CCCN1CCN(c3ccccn3)CC1)OCC2` (stereo not given) was tested, and the Delta blood pressure (Rattus norvegicus [10]) was -11 mmHg.
